The target in test [1] is T1, Tyrosine-protein phosphatase non-receptor type 1 (Homo sapiens, UniProt P18031).
T1 sequence (P18031 whole entry): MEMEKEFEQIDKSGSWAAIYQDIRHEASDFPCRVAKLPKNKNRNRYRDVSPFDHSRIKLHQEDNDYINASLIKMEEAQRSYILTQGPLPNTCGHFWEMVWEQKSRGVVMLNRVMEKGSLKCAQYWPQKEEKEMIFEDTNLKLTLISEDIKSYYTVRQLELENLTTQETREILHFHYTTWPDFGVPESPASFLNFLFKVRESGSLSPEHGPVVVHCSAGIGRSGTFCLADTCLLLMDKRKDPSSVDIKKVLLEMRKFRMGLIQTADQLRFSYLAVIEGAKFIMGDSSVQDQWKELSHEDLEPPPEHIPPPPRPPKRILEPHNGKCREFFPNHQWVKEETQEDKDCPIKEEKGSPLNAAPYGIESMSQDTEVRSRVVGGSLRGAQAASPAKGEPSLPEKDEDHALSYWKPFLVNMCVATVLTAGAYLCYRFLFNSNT
Briefly: Inhibition of human PTP1B using p-nitrophenol phosphate as substrate incubated for 35 mins prior to substrate addition measured after 30 mins by spectrophotometry. The method, boiled down: (§1)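 Recombinant human phosphatase, expressed and purified, in 20 mM MOPS pH 7.2 with 50 mM NaCl. Preincubated with inhibitor at various concentrations for 35 min at 37 °C. p-NPP (0.1 M stock) added and reaction run about 30 min, then stopped with 2 M NaOH.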

Test [2] deals with T2, Tyrosine-protein phosphatase non-receptor type 2 (Homo sapiens, UniProt P17706).
T2 sequence (P17706 whole entry): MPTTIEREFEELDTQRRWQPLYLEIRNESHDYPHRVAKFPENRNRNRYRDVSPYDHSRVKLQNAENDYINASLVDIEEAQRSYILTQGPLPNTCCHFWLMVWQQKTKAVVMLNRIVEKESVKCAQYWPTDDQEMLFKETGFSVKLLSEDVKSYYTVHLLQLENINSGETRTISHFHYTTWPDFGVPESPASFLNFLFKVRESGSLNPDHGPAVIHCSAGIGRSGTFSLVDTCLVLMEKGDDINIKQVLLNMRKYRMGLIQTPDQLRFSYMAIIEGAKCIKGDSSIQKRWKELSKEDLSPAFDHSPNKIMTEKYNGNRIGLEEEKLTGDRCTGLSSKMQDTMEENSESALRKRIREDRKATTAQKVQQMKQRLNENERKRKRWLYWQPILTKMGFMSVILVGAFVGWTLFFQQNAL
Description: Inhibition of human TCPTP using p-nitrophenol phosphate as substrate incubated for 35 mins prior to substrate addition measured after 30 mins by spectrophotometry. The method, boiled down: as §1

The target of test [3] is T3, Tyrosine-protein phosphatase non-receptor type 9 (Homo sapiens, UniProt P43378).
T3 sequence (P43378 whole entry): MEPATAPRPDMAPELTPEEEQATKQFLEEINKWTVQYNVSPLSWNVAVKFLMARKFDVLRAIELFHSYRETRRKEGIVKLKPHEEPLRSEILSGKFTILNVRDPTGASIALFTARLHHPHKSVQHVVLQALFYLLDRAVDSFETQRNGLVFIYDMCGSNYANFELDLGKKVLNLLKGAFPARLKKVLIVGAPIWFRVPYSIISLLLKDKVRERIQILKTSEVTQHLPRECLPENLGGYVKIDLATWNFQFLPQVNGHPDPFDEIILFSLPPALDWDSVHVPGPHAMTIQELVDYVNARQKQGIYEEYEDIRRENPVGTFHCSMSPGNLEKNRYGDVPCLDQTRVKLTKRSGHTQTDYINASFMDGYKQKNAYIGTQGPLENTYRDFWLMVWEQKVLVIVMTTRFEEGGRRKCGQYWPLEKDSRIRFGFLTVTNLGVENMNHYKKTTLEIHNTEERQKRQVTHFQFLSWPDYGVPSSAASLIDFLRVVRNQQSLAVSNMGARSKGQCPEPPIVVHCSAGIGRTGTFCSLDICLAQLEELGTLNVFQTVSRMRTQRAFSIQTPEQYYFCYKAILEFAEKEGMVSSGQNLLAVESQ
Briefly: Inhibition of human PTP-MEG2 using p-nitrophenol phosphate as substrate incubated for 35 mins prior to substrate addition measured after 30 mins by spectrophotometry. The method, boiled down: as §1

Test [4] has as its target Tyrosine-protein phosphatase non-receptor type 6 (Homo sapiens, UniProt P29350). Briefly: Inhibition of human SHP1 using p-nitrophenol phosphate as substrate incubated for 35 mins prior to substrate addition measured after 30 mins by spectrophotometry. The method, boiled down:
as §1

In test [5] the target is T4, Tyrosine-protein phosphatase non-receptor type 11 (Homo sapiens, UniProt Q06124).
T4 sequence (Q06124 whole entry): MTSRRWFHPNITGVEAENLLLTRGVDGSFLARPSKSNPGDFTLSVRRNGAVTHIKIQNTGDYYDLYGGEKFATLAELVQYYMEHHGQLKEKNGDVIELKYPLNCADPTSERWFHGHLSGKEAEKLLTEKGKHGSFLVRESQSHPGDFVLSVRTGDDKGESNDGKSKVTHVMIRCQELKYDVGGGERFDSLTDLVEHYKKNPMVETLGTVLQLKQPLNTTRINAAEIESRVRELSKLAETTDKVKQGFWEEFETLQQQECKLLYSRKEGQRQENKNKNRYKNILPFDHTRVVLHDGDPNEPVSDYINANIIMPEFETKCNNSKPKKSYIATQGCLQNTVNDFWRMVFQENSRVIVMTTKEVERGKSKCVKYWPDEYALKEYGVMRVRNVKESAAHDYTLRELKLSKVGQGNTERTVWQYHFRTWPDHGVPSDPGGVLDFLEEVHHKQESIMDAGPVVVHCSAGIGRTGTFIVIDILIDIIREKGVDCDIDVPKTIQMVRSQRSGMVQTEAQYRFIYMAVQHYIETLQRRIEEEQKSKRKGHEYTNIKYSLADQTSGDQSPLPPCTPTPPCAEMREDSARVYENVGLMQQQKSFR
Description: Inhibition of human SHP2 using p-nitrophenol phosphate as substrate incubated for 35 mins prior to substrate addition measured after 30 mins by spectrophotometry. The method, boiled down:
as §1

Test [6] deals with T5, Tyrosine-protein phosphatase non-receptor type 9 (Homo sapiens) (UniProt P43378).
T5 sequence (whole entry): T3 sequence (P43378 whole entry)

The target in test [7] is T6, Tyrosine-protein phosphatase non-receptor type 1 (Homo sapiens) (UniProt P18031).
T6 sequence (whole entry): T1 sequence (P18031 whole entry)

Experimental findings from ChEMBL document CHEMBL1944565, “Exploration of α-aminophosphonate N-derivatives as novel, potent and selective inhibitors of protein tyrosine phosphatases” (Eur J Med Chem, 2012) are described below.

Molecules are shown by their SMILES. pIC50: −log10 of the molar value.

Tyrosine-protein phosphatase non-receptor type 6, sequence (P29350 whole entry): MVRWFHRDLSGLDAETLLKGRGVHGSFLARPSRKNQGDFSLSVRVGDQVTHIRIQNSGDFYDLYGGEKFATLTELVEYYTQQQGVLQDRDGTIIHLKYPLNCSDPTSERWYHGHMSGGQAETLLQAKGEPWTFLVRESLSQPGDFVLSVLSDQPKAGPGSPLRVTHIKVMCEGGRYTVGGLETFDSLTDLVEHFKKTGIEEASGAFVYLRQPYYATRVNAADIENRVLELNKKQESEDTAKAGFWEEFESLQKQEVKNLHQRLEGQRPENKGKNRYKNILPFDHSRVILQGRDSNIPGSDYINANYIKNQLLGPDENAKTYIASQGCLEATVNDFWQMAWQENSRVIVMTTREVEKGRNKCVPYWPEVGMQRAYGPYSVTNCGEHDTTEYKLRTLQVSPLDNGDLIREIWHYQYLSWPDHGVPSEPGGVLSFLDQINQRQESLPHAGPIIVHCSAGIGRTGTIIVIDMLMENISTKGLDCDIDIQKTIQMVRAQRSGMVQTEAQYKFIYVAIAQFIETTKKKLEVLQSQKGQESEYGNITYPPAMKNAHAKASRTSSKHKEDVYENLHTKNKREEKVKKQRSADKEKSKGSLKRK

`CCOP(=O)(O)C(N[C@@H](Cc1c[nH]c2ccccc12)C(=O)O)c1ccccc1O` (some centres not stated): the pIC50 in test [1], in test [2], in test [3], in test [4] and in test [5] was < 2.00 in each case.

In the case of `CCOP(=O)(O)C(NCCNC(c1ccccc1O)P(=O)(O)OCC)c1ccccc1O` (configuration not stated), the pIC50 in test [1], in test [2], in test [3], in test [4] and in test [5] was < 2.00 each time.

For `CCOP(=O)(O)C(N[C@@H](Cc1cnc[nH]1)C(=O)O)c1ccccc1O` (some centres not stated), the pIC50 in test [1] is 3.48; in test [2] it was 3.75; in test [3], < 2.00; in test [4], 3.78; in test [5], 3.68.

For `CCOP(=O)(O)C(N[C@@H](Cc1ccc(O)cc1)C(=O)O)c1ccccc1O` (some centres not stated), the pIC50 in test [1], in test [2], in test [3], in test [4] and in test [5] was < 2.00 throughout.

As to `CCOP(=O)(O)C(N[C@@H](Cc1ccccc1)C(=O)O)c1ccccc1O` (some centres not stated), the pIC50 in test [1], in test [2], in test [3], in test [4] and in test [5] was < 2.00 throughout.

Regarding `CCOP(=O)(O)C(N[C@@H](CO)C(=O)O)c1ccccc1O` (some centres not stated), the pIC50 in test [1] is 3.87; in test [2] it was 3.91; in test [3], 4.16; in test [4], 3.89; in test [5], 3.72. The Kic in test [6] was 102 µM.

On to `CCOP(=O)(OCC)[C@H](Nc1ccc([N+](=O)[O-])cc1)c1ccccc1O`, for which the pIC50 in test [1] is 3.66; in test [2], 3.62; in test [3], 3.54; in test [4], < 2.00; in test [5], < 2.00.

Take `CCOP(=O)(O)C(NCC(=O)O)c1ccccc1O` (configuration not stated): the pIC50 in test [1], in test [2], in test [3], in test [4] and in test [5] was < 2.00 throughout.

Regarding `CCOP(=O)(O)C(N[C@H](C(=O)O)[C@@H](C)O)c1ccccc1O` (some centres not stated), the pIC50 in test [1], in test [2], in test [3], in test [4] and in test [5] was < 2.00 each time.

As for `CCOP(=O)(O)C(NCCCCCCNC(c1ccccc1O)P(=O)(O)OCC)c1ccccc1O` (configuration not stated), the pIC50 in test [1], in test [2], in test [3], in test [4] and in test [5] was < 2.00 throughout.

On to `CCOP(=O)(OCC)[C@H](Nc1ccc(Br)cc1)c1ccccc1O`, for which the pIC50 was 4.04 in test [1]; 4.29 in test [2]; 3.76 in test [3]; < 2.00 in test [4]; < 2.00 in test [5]. Further, the Kic in test [7] worked out at 96.3 µM.

On to `CCOP(=O)(O)C(NCCCNC(c1ccccc1O)P(=O)(O)OCC)c1ccccc1O` (configuration not stated), for which the pIC50 in test [1], in test [2], in test [3], in test [4] and in test [5] was < 2.00 throughout.

Consider `CCOP(=O)(OCC)[C@H](Nc1ccccc1Cl)c1ccccc1O`, for which the pIC50 in test [1] was 3.86; in test [2], 3.75; in test [3] it was 3.84; in test [4] it was < 2.00; in test [5] it was < 2.00.

Consider `CCOP(=O)(OCC)[C@H](Nc1ccc(Cl)cc1)c1ccccc1O`, for which the pIC50 in test [1] was 3.43; in test [2], 3.20; in test [3] it was 3.46; in test [4], < 2.00; in test [5], < 2.00.

For the molecule `CCOP(=O)(O)C(N[C@@H](C)C(=O)O)c1ccccc1O` (some centres not stated), the pIC50 in test [1], in test [2], in test [3], in test [4] and in test [5] was < 2.00 each time.

Turning to `CCOP(=O)(O)C(N[C@@H](CS)C(=O)O)c1ccccc1O` (some centres not stated), the pIC50 in test [1], in test [2], in test [3], in test [4] and in test [5] was < 2.00 in each case.
